# This is a sample that favours compounds with a hit; in the whole collection about 1.9% have one here.
# NPY-Y2 antag = antagonists of human neuropeptide Y receptor Y2. P49146. NPY-Y2 expressing cells, antagonist mode. inhibition, % at 2.7 µM. 140,000 tested, 0.99% active; in the data active = inhibition above about 17%;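 note: 0% = vehicle with agonist challenge and 100% = reference antagonist with challenge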
# NPY-Y1 antag = antagonists of human neuropeptide Y receptor Y1 | P25929 | HEK293-CNG Y1 cells, membrane potential fluorescence; NPY at EC95, then isoproterenol | inhibition, % at 3.6 µM | 200,000 tested, 1% active;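 active = inhibition above the campaign mean inhibition of all tested compounds plus 3 SD, cut at about 20% in these data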;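 note: 0% = DMSO wells given NPY plus isoproterenol and 100% = isoproterenol alone without NPY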
# Target sequence (P25929 whole entry, looked up): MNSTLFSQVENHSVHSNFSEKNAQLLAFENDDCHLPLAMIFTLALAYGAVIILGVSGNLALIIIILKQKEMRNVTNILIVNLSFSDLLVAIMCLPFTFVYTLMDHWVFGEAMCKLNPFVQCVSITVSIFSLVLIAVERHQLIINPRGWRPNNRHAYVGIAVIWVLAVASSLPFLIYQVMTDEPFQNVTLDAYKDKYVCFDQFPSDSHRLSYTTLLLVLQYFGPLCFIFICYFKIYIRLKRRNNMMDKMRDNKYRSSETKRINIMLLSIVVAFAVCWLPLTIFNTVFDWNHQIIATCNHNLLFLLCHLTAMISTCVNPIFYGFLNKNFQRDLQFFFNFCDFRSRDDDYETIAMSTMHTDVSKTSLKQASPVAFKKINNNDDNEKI
#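 Material: HEK293 Y1/CNG channel cell line | Also added: NPY (25 nM), isoproterenol (1 µM), Ro 20-1724 (25 µM) | Compound: One concentration, 3.6 µM, in 0.4% DMSO | Schedule: 3 h dye uptake, 1 h room-temperature compound, 45 min post-isoproterenol | Signal: Membrane-potential fluorescent dye readout | Read-out: % inhibition of NPY effect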
# NPY-Y1 PAM-ag = potentiates or activates human NPY-Y1 receptor; P25929; NPY-Y1 expressing cells, potentiator/agonist activation; activation, % at 3.6 µM; 220,000 tested, 0.37% active; AID 1304; in the data active = activation above about 33%, passing the limit was not always enough;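 note: cells stimulated with NPY at EC10 then isoproterenol at EC100; 0% = low agonist plus stimulus and 100% = saturating agonist plus stimulus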
# NPY2 pot ag = human NPY-Y2 potentiation or agonism, primary screen | P49146 | cells expressing NPY-Y2, potentiator/agonist read-out | activation, % at 3.6 µM | 220,000 tested, 0.45% active | AID 1359; in the data active = activation above about 27%;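 note: cells stimulated with NPY near EC25 plus isoproterenol at EC100; 0% = vehicle plus submaximal agonist and 100% = vehicle plus saturating agonist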
# NPY-Y1 antag ct = antagonizes human NPY-Y1, counter-screen to NPY-Y2 antagonists | 710 tested, 19% active | shares compounds with NPY-Y2 antag | cell-based NPY-Y1 antagonism counterscreen | inhibition, % at 3.6 µM; in the data active = inhibition above about 20%;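 note: cells challenged with NPY then isoproterenol with cAMP sensed through a CNG channel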
# NPY-Y2 ant conf = confirmation of human neuropeptide Y receptor Y2 antagonists; shares compounds with NPY-Y2 antag; HEK293 NPY-Y2 CNG channel, membrane potential fluorescence; inhibition, % at 2.8 µM; 710 tested, 32% active; AID 1257;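 active = mean inhibition of triplicate wells above the hit cutoff set in the primary screen, cut at about 17% in these data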;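 note: 0% = DMSO with NPY challenge and 100% = BIIE0246 high control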
# * marks the source's active call; other numbers are inactive results; / = no result shown.
SMILES,NPY-Y2 antag,NPY-Y1 antag,NPY-Y1 PAM-ag,NPY2 pot ag,NPY-Y1 antag ct,NPY-Y2 ant conf
CCCCCC(=O)Nc1cc(N(C)C)nc2ccccc12,6.4,15.8,-9.8,-12.2,/,/
CCCCCC(=O)Nc1nc(C)c(-c2csc(Nc3ccc(Cl)cc3)n2)s1,3.7,8.5,-9.2,10.2,/,/
Cc1ccc(S(=O)(=O)N(C)C)cc1NC(=S)N1CCN(Cc2ccc3c(c2)OCO3)CC1,/,-1.5,21.2,19.7,/,/
O=C(NCC1CCCO1)c1nc2c(nnn2Cc2ccccc2Cl)c(=O)[nH]1 (centres undefined),18.2*,3.6,-19.8,-19.6,4.8,5.5
C=CCNCc1cccn1-c1sc2c(c1C#N)CCCC2,18.0*,9.3,8.0,3.6,7.9,10.8
CCCN(C(=O)c1ccco1)c1nnc(-c2ccccc2C)s1,/,2.0,26.0,9.3,/,/
COc1ccc(NC(=O)c2cc(SC)ccc2Cl)cc1,5.3,3.9,4.5,3.9,/,/
CCCOc1ccc(Cc2c(Cl)nc(SC)nc2OC)cc1,6.3,3.1,12.0,9.1,/,/
Cc1ccc(OCCN2C(=O)CSC2=O)cc1,3.6,0.3,-18.8,0.0,/,/
COC(=O)c1ccccc1NC(=O)Cn1c(-c2nonc2N)nc2ccccc21,38.7*,19.9,-42.9,-13.0,18.6,23.5*
CCCCCCNS(=O)(=O)c1ccc(NC(=O)C2CCCO2)cc1 (centres undefined),31.2*,2.1,-11.9,-5.0,8.3,29.2*
CC1CN(c2ccccc2)CCN1Cc1nc(Cc2ccccc2)no1 (centres undefined),/,2.8,-10.9,-4.8,/,/
CC(Sc1nnc2ccccn12)C(=O)NCc1ccc2c(c1)OCO2 (centres undefined),/,-3.7,2.4,-1.1,/,/
Nn1c(Cc2cccc3ccccc23)nnc1SCc1c(Cl)cccc1Cl,20.3*,1.5,-29.0,-22.7,16.5,40.5*
c1ccc(N(c2ccccc2)c2nc(-n3ccnc3)nc(-n3ccnc3)n2)cc1,23.3*,3.1,36.1,17.8,5.8,2.7
CC(=O)NC1(c2ccccc2)CCN(c2nc(C)cc(C)n2)CC1,48.7*,14.9,-19.8,-10.2,35.1*,34.6*
O=C(Nc1ccc(S(=O)(=O)Nc2ccc(Cl)cc2)cc1)C1CCCO1 (centres undefined),-1.9,-13.1,7.3,12.7,/,/
O=C(CSc1nnnn1-c1ccc(Cl)cc1)NC(=O)Nc1ccc2c(c1)OCCO2,20.2*,16.9,-4.7,-3.4,15.3,15.1
COc1cc(C2=Nc3ccc(Br)cc3C(c3ccccc3)N2CC(=O)NN)cc(OC)c1OC (centres undefined),/,/,9.2,12.9,/,/
COc1ccc(NC(=S)NNc2ccc(S(=O)(=O)Nc3ccccc3C(=O)O)cc2[N+](=O)[O-])cc1,/,/,12.7,-9.2,/,/
COc1ccc(N(CC(=O)O)S(=O)(=O)c2ccc(C)cc2)cc1Cl,/,6.1,-2.7,-6.5,/,/
Cc1nc2c3ccccc3nc(SCC(=O)N3CC(C)CC(C)C3)n2n1 (centres undefined),3.5,1.6,5.5,-1.9,/,/
CC(C)CCn1c(-c2nonc2N)nc2ccccc21,18.5*,16.6,-54.3,-31.6,11.9,13.0
CC1(C)Cc2ccccc2-c2nnc(SCc3ccccc3)n21,17.5*,9.8,-40.2,-8.3,6.0,2.7
C(#Cc1ccccc1)C[N+]1(CC#Cc2cccc3ccccc23)CCCC1,17.8*,19.3,-19.0,0.8,5.7,11.1
SMILES,NPY-Y2 antag,NPY-Y1 antag,NPY-Y1 PAM-ag,NPY2 pot ag,NPY-Y1 antag ct,NPY-Y2 ant conf
O=C1CC(=C(c2ccccc2)c2ccccc2)C(=O)N1CCCCN1CCN(c2cccc(Cl)c2)CC1,7.8,16.1,11.1,1.3,/,/
COc1ccc(C2Nc3ccccc3C(=O)N2Cc2ccco2)cc1COc1ccccc1F (centres undefined),25.0*,18.6,-11.9,-13.4,6.3,11.1
CCOC(=O)c1ccc2c(c1)NCc1cccc(OC)c1O2,/,/,5.2,1.9,/,/
CCCSc1cc(=O)n(-c2ccccc2)nc1C(=O)OCC,18.9*,2.7,-8.1,6.9,1.9,1.4
O=C(Cn1c(C(=O)N2CCc3ccccc3C2)cc2sccc21)c1ccccc1,7.0,4.3,-3.1,3.7,/,/
COc1ccc(CNC(=O)C(NC(C)=O)C(=O)Nc2ccc(OC)cc2)cc1 (centres undefined),21.2*,5.1,16.3,2.4,-0.3,-1.3
CN1CCN(CC(=O)Nc2c(C#N)cnn2-c2ccccc2)CC1,/,/,-4.4,-0.5,/,/
CCCCN1C2=NCCCN2c2ccccc21,0.8,4.3,17.2,9.4,/,/
CCN(CC)C(C(=O)Nc1ccc(C(C)C)cc1)c1ccc2c(c1)OCO2 (centres undefined),18.4*,15.8,-6.2,-14.0,6.8,13.8
Cc1nc(-c2ccccc2)sc1C(=O)CSc1ccc(Cl)cc1,20.0*,17.1,-12.4,-2.5,14.1,25.1*
COc1ccc(C2(CNC(=O)c3cccc([N+](=O)[O-])c3)CCOCC2)cc1,17.5*,-3.7,-26.1,-3.0,-1.1,2.6
O=C(C1CCC1)N1CCc2cc(S(=O)(=O)Nc3ccc4c(c3)OCO4)ccc21,19.4*,6.1,-36.5,5.0,4.6,7.0
Cc1ccc2[nH]c(=O)c(CN(Cc3ccco3)C(=O)CN3CCCC(C)C3)cc2c1 (centres undefined),/,4.0,-20.2,-21.4,/,/
Cc1ccc(OCCNc2ccc(C(F)(F)F)cc2[N+](=O)[O-])cc1,21.3*,-0.1,18.7,0.6,19.6,16.7
CC(C)C(OC(=O)CN1C(=O)COc2ccccc21)C(=O)NC1CCCC1 (centres undefined),18.2*,16.9,-4.5,-1.2,9.8,6.6
CCOc1ccc(C(=O)NC(=S)Nc2ccc(N3CCCCC3)cc2)cc1[N+](=O)[O-],29.2*,-1.3,-11.6,-7.0,77.6*,91.1*
CC1CCC(C(C)C)C(OCC(O)CN2CCN(Cc3ccccc3)CC2)C1 (centres undefined),10.0,14.0,-16.8,-14.2,/,/
Cc1ccccc1CSc1nnc(-c2ccco2)n1Cc1ccco1,13.6,10.1,-10.0,1.1,/,/
CCC(Oc1ccc2c(=O)c(-c3ccccc3OC)coc2c1)C(=O)OCc1ccccc1 (centres undefined),37.3*,1.5,-16.6,-18.2,6.2,65.8*
COc1ccc(/C=C/C(=O)C23CC4CC(CC(C4)C2)C3)cc1CN1CCOCC1,/,15.1,-24.6,-27.4,/,/
COCCCNC(=O)CC1C(=O)N(Cc2ccccc2)C(C)c2nc3ccccc3n21 (centres undefined),/,2.3,2.7,2.5,/,/
Brc1ccc(CSc2nnc(-c3ccccn3)n2Cc2ccco2)cc1,24.3*,19.4,-23.2,-5.8,19.7,26.5*
CCOc1ccc2ccccc2c1C(=O)N1CCN(c2ccccc2)CC1,18.3*,18.6,-12.7,10.0,16.9,9.6
CCOc1ccc(C(=O)Nc2cc(C)on2)cc1OCC,-0.5,-0.6,-9.6,5.3,/,/
C/C(=N\O)c1ncc(C(F)(F)F)cc1Cl,/,-1.1,11.2,-1.1,/,/
COc1ccc(-c2noc(CSc3nc4ccccc4c(=O)n3-c3ccccc3)n2)cc1,2.7,3.4,0.8,1.9,/,/
O=C(Cn1nc(-c2ccccc2)nc1-c1ccccc1)OC1CCCCC1,19.4*,8.3,-25.4,-20.6,8.5,6.3

# Screening data: PubChem BioAssay, The Scripps Research Institute Molecular Screening Center
